From PubChem
In the library only some 1.4% were active in any assay of this set; here they are far more common.
ZTA DNA inh: ZTA (EBV) inhibition in EBNA-1 counter-screen; 0.15% of 320,000 active; P03206; ZTA-DNA binding, fluorescence polarization; inhibition, % at 11 µM; in the data active means inhibition above about 33%
Target sequence (P03206 whole entry, looked up): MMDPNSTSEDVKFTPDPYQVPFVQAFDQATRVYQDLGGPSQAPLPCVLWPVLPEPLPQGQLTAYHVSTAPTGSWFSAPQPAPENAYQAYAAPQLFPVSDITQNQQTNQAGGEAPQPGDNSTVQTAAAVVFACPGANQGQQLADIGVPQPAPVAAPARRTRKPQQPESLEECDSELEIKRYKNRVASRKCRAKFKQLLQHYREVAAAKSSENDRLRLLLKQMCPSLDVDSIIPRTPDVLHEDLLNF
Fh CTSL1 inh: blocks F. hepatica cathepsin L1 in PFM18AAP counter-screen. AID 1906. inhibition, % at 5.96 µM. 0.49% of 300,000 active. recombinant F. hepatica cathepsin L1, Z-Leu-Arg-MCA fluorescence;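 active means inhibition above the mean of all tested compounds plus 3 SD, set per screening campaign, cut at about 17% in these data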;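 further: 0% = plate median of test compound wells and 100% = 1 µM Z-Phe-Ala-diazomethylketone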
NS3 helicase inh: inhibitors of Hepatitis C virus NS3 helicase. NS3 helicase DNA unwinding, Cy5 molecular beacon fluorescence. inhibition, % at 10.9 µM. 0.56% of 290,000 active;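 active means inhibition above the mean of all tested compounds plus 3 SD, set per campaign, cut at about 35% in these data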;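 further: 0% = DMSO wells and 100% = thioflavine S control wells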
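Control set: DMSO versus 110 µM thioflavine S; Material: NS3 helicase fragment of HCV; Measured by: Cy5 fluorescence at 0 and 60 min, beacon hairpin quenching; Read-out basis: percent inhibition from t60/t0 fluorescence ratio; Times: reaction time 60 min, 25 °C; Repeats: single replicate; Compound dosing: single dose, 10.9 µM nominal final, DMSO 0.8% final.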
EBNA-1 inh: blocks EBNA-1 binding to DNA; EBNA-1 DNA binding, fluorescence polarization; inhibition, % at 14.8 µM; 0.34% of 300,000 active; AID 1950; in the data active means inhibition above about 28%
NS3 hel confirm: HCV NS3 helicase inhibition, confirmation assay; NS3 helicase DNA unwinding, Cy5 molecular beacon fluorescence; inhibition, % at 10.9 µM; AID 1943; shares compounds with NS3 helicase inh; 31% of 1,600 active;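 active means inhibition above the mean of all tested compounds plus 3 SD, cutoff set per campaign, cut at about 36% in these data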
DNA FID counter: displaces DNA intercalator in HCV helicase counter-screen. AID 1945. 4% of 1,600 active. DNA fluorescent intercalator displacement, fluorescence. shares compounds with NS3 helicase inh. inhibition, % at 7.9 µM; in the data active means inhibition above about 37%;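 further: 0% = vehicle and 100% = reference compound; higher means more displacement of ethidium bromide from the DNA hairpin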
* marks the source's active call; other numbers are inactive results; . = not tested or not shown; ! = a repeat was not active.

SMILES	ZTA DNA inh	Fh CTSL1 inh	NS3 helicase inh	EBNA-1 inh	others
O=C1NC(=O)N(c2ccc3c(c2)OCO3)C(=O)/C1=C\c1ccc(-c2ccccc2C(=O)O)o1	1	4	24	-11
CC(=NCc1ccc2c(c1)OCO2)c1c(O)n(C)c(=O)n(C)c1=O	1	-1	-3	-7
Cc1cccc(N2C(=O)NC(=O)/C(=C/c3ccc(-c4ccc(C(=O)O)c(Cl)c4)o3)C2=O)c1	-7	-2	37*	-8	NS3 hel confirm=-22;DNA FID counter=14
Cc1ccc(S(=O)(=O)N[C@@H](CCCCN)C(=O)CCl)cc1	-8	85*	.	-10
Cc1ccccc1-n1c(O)c(C=Nc2ccc3c(c2)OCO3)c(=O)[nH]c1=O	-5	4	37*	2	NS3 hel confirm=-14;DNA FID counter=1
CCOC(=O)C(O)(c1ccc(NC(=S)NC(=O)c2ccc(Cl)cc2Cl)c(C)c1)C(F)(F)F (centres undefined)	-7	4	2	-12
O=C1NC(=O)N(Cc2ccco2)C(=O)/C1=C/c1ccc(-c2cccc([N+](=O)[O-])c2)o1	-13	-2	39*	-7	NS3 hel confirm=66*;DNA FID counter=18
O=C1NC(=S)N(c2ccccc2)C(=O)/C1=C/c1ccco1	21	3	41*	5	NS3 hel confirm=69*;DNA FID counter=0
CCOP(=O)(OCC)C(NC(=O)c1ccccc1)C(Cl)(Cl)Cl (centres undefined)	-7	-4	1	-1
O=C(c1ccc2nc(-c3ccco3)c(-c3ccco3)nc2c1)N1CCC2(CC1)OCCO2	21	17*	.	7
O=c1nc(/C=C/c2ccc(Cl)cc2Cl)cc(C(F)(F)F)[nH]1	.	.	46*	.	NS3 hel confirm=70*;DNA FID counter=-16
CCCc1cc(=O)oc2cc(OCC(=O)N3CCC(C(=O)O)(c4ccccc4)CC3)ccc12	3	1	49*	0	NS3 hel confirm=-24;DNA FID counter=-26
CCC(C#N)(CC)P(=S)(c1ccccc1)c1ccccc1	-11	2	5	-2
CC(=O)c1ccc2c(c1)C1C(Cl)C(Sc3ccccc3[N+](=O)[O-])CC1C(C(=O)O)N2 (centres undefined)	-9	0	41*	-16	NS3 hel confirm=52*;DNA FID counter=7
CN(C)[C@@H]1C(=O)C(C(N)=O)=C(O)[C@@]2(O)C(=O)C3=C(O)c4c(O)cccc4[C@@](C)(O)[C@H]3[C@H](O)[C@@H]12	8	6	36*	30*!	NS3 hel confirm=97*;DNA FID counter=18
N[C@@H](CCl)C(=O)O	9	1	.	-2
COc1ccc(/C=C2/C(=O)N(Cc3ccco3)C(=O)N(C(C)C)C2=O)cc1	7	-3	20	0
COC(=O)c1nc(-c2ccc3c(n2)C(=O)C(N)=C(OC)C3=O)c(N)c(-c2ccc(OC)c(OC)c2O)c1C	6	110*	5	1
CN(C(=O)COC(=O)c1cn(C)c2ccccc12)C1CCCCC1	4	.	.	.
CCN1C(=O)C(=C/C=C/c2ccco2)C(=O)N(CC)C1=S	5	5	39*	7	NS3 hel confirm=75*;DNA FID counter=6
O=P1(Oc2ccccc2)CC=C[C@H](COCc2ccccc2)O1 (some centres undefined)	-6	1	.	-1
CC(C)n1c(=O)c(C=Nc2ccc(F)cc2)c(O)n(Cc2ccco2)c1=O	-5	0	48*	-5	NS3 hel confirm=-5;DNA FID counter=5
CN(C)[C@@H]1C(=O)C(C(N)=O)=C(O)[C@@]2(O)C(=O)C3=C(O)c4c(O)cccc4[C@@](C)(O)C3C[C@@H]12 (some centres undefined)	-3	-1	.	4
CC(C)C[C@H]1C(=O)N2CCCC2[C@]2(O)O[C@](NC(=O)[C@@H]3C=C4c5cccc6[nH]cc(c56)CC4N(C)C3)(C(C)C)C(=O)N12 (some centres undefined)	-3	31*	7	6
CC(C)[C@H]1C(=O)N2CCC[C@H]2[C@]2(O)O[C@](NC(=O)[C@@H]3C=C4c5cccc6[nH]cc(c56)C[C@H]4N(C)C3)(C(C)C)C(=O)N12	-3	36*	24	-2
SMILES	ZTA DNA inh	Fh CTSL1 inh	NS3 helicase inh	EBNA-1 inh	others
CCCc1cc(=O)oc2cc(OCC(=O)N3CCN(Cc4ccc5c(c4)OCO5)CC3)ccc12	-11	0	-10	5
N#CC1=C(N)Oc2cc(O)ccc2C1c1ccc2c(c1)OCO2 (centres undefined)	10	3	12	2
O=C(O)c1cccc2c1NC(C(=O)O)C1CC(Sc3ccccc3[N+](=O)[O-])C(Cl)C21 (centres undefined)	110*	-1	35	35*
NC(Cc1cc(O)c(O)cc1O)C(=O)O (centres undefined)	49*	2	.	90*
CC(C)CCn1c(N)c(C(=O)OCC2CCCO2)c2nc3ccccc3nc21 (centres undefined)	7	13	-3	-2
COc1ccc(C(=O)N/N=C/C23CC[C@@H](O)CC2(O)CC[C@@H]2[C@@H]3CCC3(C)C(C4=CC(=O)OC4)CCC23O)cc1 (some centres undefined)	11	-2	-2	-12
NC(=O)OCCSc1nnc(-c2cccc(C(N)=S)c2)o1	5	-3	-1	-2
CC(=O)Nc1cc(C(=O)N2CCC3(CC2)OCCO3)ccc1S(=O)(=O)c1ccc(Cl)cc1	-3	0	6	-1
CN(C)c1ccc(/C=C2/C(=O)NC(=O)N(Cc3ccco3)C2=O)cc1	11	3	25	0
CCCOP(=O)(OCCC)C(NC(=O)c1cc(OC)c(OC)c(OC)c1)c1ccccc1 (centres undefined)	-10	17*	2	-4
C#C[C@@]1(O)CCC2C3CCC4=C/C(=N/OCC(=O)NC(CCC(N)=O)C(=O)O)CC[C@]4(C)C3CC[C@@]21C (some centres undefined)	-20	-2	6	-21
CCn1c(O)c(C=Nc2ccc(N3CCOCC3)cc2)c(=O)n(CC)c1=S	-3	2	40*	7	NS3 hel confirm=-7;DNA FID counter=-22
CCOC(=O)C(NC(=O)CC)(Nc1ccc(C(O)(C(=O)OCC)C(F)(F)F)cc1C)C(F)(F)F (centres undefined)	6	0	3	22
CCN1CCN(Cc2cccnc2)CC1	-8	19*	13	3
O=c1[nH]c(=S)[nH]c(O)c1CN1CCCCC1	16	-1	6	3
C=CCn1c(O)c(C(C)=Nc2ccc(N(C)C)cc2)c(=O)[nH]c1=O	150*	1	25	58*
Fc1ccc(CNC2CN3CCC2CC3)cc1 (centres undefined)	-15	-5	4	-6
CN(C)[C@@H]1C(=O)C(C(N)=O)=C(O)[C@@]2(O)C(=O)C3=C(O)c4c(O)ccc(Cl)c4[C@@](C)(O)[C@H]3C[C@@H]12	-14	1	48*	-8	NS3 hel confirm=7;DNA FID counter=20
CC(C)n1c(=O)c(C=Nc2ccc(Cl)cc2)c(O)n(Cc2ccco2)c1=O	-11	1	47*	-1
